According to ChEMBL document CHEMBL1137299, “Elucidation of the bioactive conformation of the N-substituted trans-3,4-dimethyl-4-(3-hydroxyphenyl)piperidine class of mu-opioid receptor antagonists” (J Med Chem, 2006):

What was measured:
[1] = target: T1, Kappa-type opioid receptor (Homo sapiens, UniProt P41145); test: Displacement of [3H]diprenorphine from human cloned kappa opioid receptor expressed in CHO cells; format: cell-based
Mu-type opioid receptor [2] = target: T2, Mu-type opioid receptor (Homo sapiens, UniProt P35372); test: Antagonist activity against human cloned mu opioid receptor expressed in CHO cells assessed as inhibition of loperamide-stimulated [35S]GTP-gamma-S binding; format: functional, cell-based
Mu-type opioid receptor [3] = target: T2, Mu-type opioid receptor; test: Displacement of [3H]diprenorphine from human cloned mu opioid receptor expressed in CHO cells; format: cell-based
[4] = target: T3, Delta-type opioid receptor (Homo sapiens, UniProt P41143); test: Displacement of [3H]diprenorphine from human cloned delta opioid receptor expressed in CHO cells; format: cell-based
[5] = target: T3, Delta-type opioid receptor; test: Antagonist activity against human cloned delta opioid receptor expressed in CHO cells assessed as inhibition of […]-stimulated [35S]GTP-gamma-S binding; format: functional, cell-based
How it was run: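 In receptor-expressing CHO membranes (50-100 µg protein), antagonist was added to mixtures containing […] agonist. Incubated 1 h at room temperature, then centrifuged; bound radioactivity was counted by scintillation.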

[6] = target: T1, Kappa-type opioid receptor; test: Antagonist activity against human cloned kappa opioid receptor expressed in CHO cells assessed as inhibition of […]-stimulated [35S]GTPgammaS binding; format: functional, cell-based
[7] = target: T3, Delta-type opioid receptor; test: Inhibition of [3H]diprenorphine binding to human cloned delta opioid receptor expressed in CHO cells at 10 uM; format: cell-based
How it was run: (§1)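 Membranes from CHO cells stably expressing human δ, κ or μ receptor (10-80 µg protein) incubated with [3H]diprenorphine (0.5-1.0 nM) and competitor at 10 µM. Buffer: 50 mM Tris-HCl pH 7.8, 1 mM EGTA, 5 mM MgCl2, protease inhibitors. 60 min at room temperature, then GF/B filtration and scintillation counting. Nonspecific binding was defined with 10 µM naloxone. Read-out was % inhibition of specific binding.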

Mu-type opioid receptor [8] = target: T2, Mu-type opioid receptor; test: Inhibition of [3H]diprenorphine binding to human cloned mu opioid receptor expressed in CHO cells at 10 uM; format: cell-based; how it was run: as §1
[9] = target: T3, Delta-type opioid receptor; test: Agonist activity at human cloned delta opioid receptor expressed in CHO cells assessed as stimulation of [35S]GTP-gamma-S binding; format: functional, cell-based
How it was run: (§2)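 CHO membranes expressing the relevant human receptor (50-100 µg protein) were exposed to a concentration series of agonist. Incubated 1 h at room temperature, centrifuged, and bound label counted. Potency and efficacy were assessed from stimulation.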

[10] = target: T1, Kappa-type opioid receptor; test: Partial agonist activity at human cloned kappa opioid receptor expressed in CHO cells assessed as stimulation of [35S]GTP-gamma-S binding; format: functional, cell-based; how it was run: as §2
Mu-type opioid receptor [11] = target: T2, Mu-type opioid receptor; test: Agonist activity at human cloned mu opioid receptor expressed in CHO cells assessed as stimulation of [35S]GTP-gamma-S binding; format: functional, cell-based; how it was run: as §2
[12] = target: T1, Kappa-type opioid receptor; test: Inhibition of [3H]diprenorphine binding to human cloned kappa opioid receptor expressed in CHO cells at 10 uM; format: cell-based; how it was run: as §1

T3 sequence (P41143 whole entry): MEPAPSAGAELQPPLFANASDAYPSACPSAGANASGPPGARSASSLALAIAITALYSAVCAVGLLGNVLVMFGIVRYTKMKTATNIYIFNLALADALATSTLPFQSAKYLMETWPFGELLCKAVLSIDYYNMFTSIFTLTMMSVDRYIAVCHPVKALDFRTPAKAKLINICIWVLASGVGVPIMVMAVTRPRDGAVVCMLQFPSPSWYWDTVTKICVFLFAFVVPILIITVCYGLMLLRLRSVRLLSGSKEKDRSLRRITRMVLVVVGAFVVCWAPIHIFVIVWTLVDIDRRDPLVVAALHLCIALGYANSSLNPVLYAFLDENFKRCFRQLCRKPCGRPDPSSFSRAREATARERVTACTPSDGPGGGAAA
T1 sequence (P41145 whole entry): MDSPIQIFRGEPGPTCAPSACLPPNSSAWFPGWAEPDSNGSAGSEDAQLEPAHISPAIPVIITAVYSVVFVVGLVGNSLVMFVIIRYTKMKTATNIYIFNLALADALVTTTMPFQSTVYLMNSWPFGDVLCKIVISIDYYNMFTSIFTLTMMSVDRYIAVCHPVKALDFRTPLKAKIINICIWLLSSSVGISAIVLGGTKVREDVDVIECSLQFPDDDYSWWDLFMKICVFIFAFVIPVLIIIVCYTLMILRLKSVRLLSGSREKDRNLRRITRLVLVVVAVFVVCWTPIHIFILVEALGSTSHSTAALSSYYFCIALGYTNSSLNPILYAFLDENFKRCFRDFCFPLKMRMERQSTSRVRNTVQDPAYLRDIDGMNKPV
T2 sequence (P35372 whole entry): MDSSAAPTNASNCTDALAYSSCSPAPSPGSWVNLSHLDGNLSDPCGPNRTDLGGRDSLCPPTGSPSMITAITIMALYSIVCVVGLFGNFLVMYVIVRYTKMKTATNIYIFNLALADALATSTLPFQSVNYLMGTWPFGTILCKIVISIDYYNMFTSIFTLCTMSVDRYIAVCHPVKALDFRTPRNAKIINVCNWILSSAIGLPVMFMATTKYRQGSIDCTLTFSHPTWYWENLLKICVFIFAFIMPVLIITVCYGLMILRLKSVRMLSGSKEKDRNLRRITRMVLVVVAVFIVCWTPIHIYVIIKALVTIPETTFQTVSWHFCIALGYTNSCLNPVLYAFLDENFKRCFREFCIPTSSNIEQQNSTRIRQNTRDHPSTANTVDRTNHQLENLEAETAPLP

SMILES | Ki [1] [µM] | IC50 (Mu-type opioid receptor [2]) [µM] | Ki (Mu-type opioid receptor [3]) [µM] | Ki [4] [µM] | inhibition [7] [%] | further results
C[C@H]1[C@@H]2CC[C@H](c3ccccc3)CN2CC[C@@]1(C)c1cccc(O)c1 | 0.1 | 0.15 | 0.073 | 0.19 |  | 
C[C@H]1CN2C[C@H](c3ccccc3)CC[C@H]2C[C@@]1(C)c1cccc(O)c1 |  | 0.00054 | 0.00062 | 0.031 |  | IC50 [5]: 0.016 µM; IC50 [6]: 0.0012 µM
C[C@H]1[C@@H]2CCCCN2CC[C@@]1(C)c1cccc(O)c1 | 0.069 | 1 | 0.12 | 0.22 |  | 
C[C@H]1CN2CCCC[C@@H]2C[C@@]1(C)c1cccc(O)c1 | 0.52 |  | 0.71 |  | 40 | 
C[C@H]1CN2C[C@@H](c3ccccc3)CC[C@@H]2C[C@@]1(C)c1cccc(O)c1 | 1.4 |  | 0.43 |  | 49 | 
C[C@H]1[C@H]2CC[C@H](c3ccccc3)CN2CC[C@@]1(C)c1cccc(O)c1 | 0.035 | 0.19 | 0.026 | 0.025 |  | 
C[C@H]1[C@H]2CCCCN2CC[C@@]1(C)c1cccc(O)c1 | 0.52 |  |  |  | 47 | inhibition (Mu-type opioid receptor [8]): 43%
C[C@H]1CN2C[C@H](c3ccccc3)CC[C@@H]2C[C@@]1(C)c1cccc(O)c1 | 0.43 | 0.21 | 0.11 | 0.9 |  | 
C[C@H]1[C@@H]2CC[C@@H](c3ccccc3)CN2CC[C@@]1(C)c1cccc(O)c1 | 0.065 |  | 0.0009 | 0.0021 |  | EC50 [9]: 0.055 µM; EC50 [10]: 0.2 µM; EC50 (Mu-type opioid receptor [11]): 0.053 µM
C[C@H]1CN2CCCC[C@H]2C[C@@]1(C)c1cccc(O)c1 |  |  | 0.94 |  | 37 | inhibition [12]: 44%
C[C@H]1[C@H]2CC[C@@H](c3ccccc3)CN2CC[C@@]1(C)c1cccc(O)c1 | 0.016 | 0.12 | 0.037 | 0.28 |  | 
C[C@H]1CN2C[C@@H](c3ccccc3)CC[C@H]2C[C@@]1(C)c1cccc(O)c1 | 0.44 | 0.11 | 0.11 |  | 51 | 
